Shown are actives, neighbours in structure and some others; about 3.7% of the full set was active somewhere.
MT stabilizer = microtubule stabilization, imaging screen | HeLa tubulin immunostaining HCS, 24 h; share of cells brighter than vehicle mean+2SD | % tubulin-high responders, % at 10 µM | 200,000 tested, 0.83% active | AID 2205;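 active = plate Z-score above 3 for both tubulin-high and condensed-nucleus cell shares, with cell loss under 80%, at 10 µM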;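 note: anti alpha tubulin signal scored within the nucleus-defined area of each cell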
ROMK mod = modulates human ROMK potassium channel activity; B-score at 10 µM; P48048; 130,000 tested, 2% active; Tet-inducible ROMK, thallium flux fluorescence; actives lie on both sides;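 active = signal ratio slope over the read window, or its plate-corrected B-score, at least 3 SD from the plate mean, either direction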;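 note: B-score of the F/F0 ratio slope over 7 to 12 s after thallium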
Target sequence (P48048 whole entry, looked up): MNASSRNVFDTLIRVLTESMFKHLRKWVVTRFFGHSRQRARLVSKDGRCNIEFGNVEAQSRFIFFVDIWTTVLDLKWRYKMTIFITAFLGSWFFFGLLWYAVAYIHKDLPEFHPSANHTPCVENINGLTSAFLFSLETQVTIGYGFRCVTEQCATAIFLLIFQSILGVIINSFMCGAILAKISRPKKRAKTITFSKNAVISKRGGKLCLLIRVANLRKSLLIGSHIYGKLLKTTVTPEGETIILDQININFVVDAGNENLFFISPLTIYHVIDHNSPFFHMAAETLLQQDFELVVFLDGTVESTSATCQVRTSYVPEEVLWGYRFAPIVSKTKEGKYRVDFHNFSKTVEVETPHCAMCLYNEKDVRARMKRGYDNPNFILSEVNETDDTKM
bCat nuc transl = modulators of beta-catenin nuclear translocation; HeLa beta-catenin nuclear translocation, immunofluorescence imaging; AID 1665; 190,000 tested, 0.3% active; nuclear translocation activity, % at 5 µM;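 active = nuclear translocation activity above 50% at 5 µM, with a well cell count of 50 or more; inconclusive = wells under 50 cells across six images, flagged as toxic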;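 note: per-cell ratio of nuclear to cytoplasmic median beta-catenin stain intensity; plate controls were DMSO negative control for no effect and GSK-3 inhibitor IX positive control for full effect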
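System: HeLa cells, endogenous beta-catenin; compound dosing: 5 µM primary single dose, 0.1% DMSO, 0.02–20 µM confirmation series; incubation: 24 h compound exposure at 37°C, 5% CO2; signal: beta-catenin immunofluorescence imaging with DAPI; evaluation: % activation, nuclear-to-cytoplasmic median beta-catenin signal ratio per cell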
DTT redox prof = compounds producing H2O2 with reducing agent – biochemical, NIH compound library profiling, artefact control for MLSCN library redox annotation, primary screen | 200,000 tested, 0.03% active | activation, % at 10 µM | AID 878 | DTT-dependent redox cycling H2O2, phenol red/HRP absorbance; 100% = 100 µM peroxide control, 0% = buffer;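 active = activation of at least 50% relative to the plate's high and low controls in the primary single-dose screen; inactive = activation below 50%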;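 note: compound incubated with DTT at 0.8 mM final as the reducing agent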
KCC2 mod = modulates chloride dependent transport by human KCC2 | B-score of Tl+ flux slope (higher = more flux/activation; lower = inhibition) at 10 µM | KCC2 cells, thallium flux FluoZin-2 fluorescence | 190,000 tested, 2.2% active;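 active = thallium flux slope and its plate-corrected score both differing from the plate sample mean at a set confidence after two filtering rounds, in either direction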;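 note: slope of fluorescence scaled to starting intensity during 10 to 20 s after thallium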
KCC2 secondary = confirmation of human KCC2 transport modulators; shares compounds with KCC2 mod; HEK293-KCC2, thallium flux, FluoZin2 fluorescence; stronger effect = higher value; normalised thallium flux (F/F0 slope) at 10 µM; 3,700 tested, 15% active; AID 1713;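 active = thallium flux slope above the same plate's solvent-only control mean plus 3 SD; inconclusive = the two replicate wells disagree; inactive = no significant difference from solvent-only control wells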
KCC2 bumet counter = thallium flux persisting under bumetanide in KCC2 cells, counter-screen secondary assay | shares compounds with KCC2 mod | HEK293-KCC2 + bumetanide/ouabain, thallium flux FluoZin2; stronger effect = higher value | normalized thallium flux at 10 µM | 3,700 tested, 49% active | AID 1714;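 active = thallium entry rate above the same plate's blocked-transporter control wells by more than 3 SD; inconclusive = the two repeat wells disagree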;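 note: raw slope of fluorescence over initial fluorescence between 10 and 20 s after thallium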
KCC2 sec2 = KCC2 (human) modulation, second secondary assay; normalized thallium flux at 10 µM; shares compounds with KCC2 mod; HEK293-KCC2, thallium flux FluoZin2 fluorescence; actives lie on both sides; F/F0 rise rate, 10–20 s post-thallium; 3,700 tested, 23% active;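 active = thallium flux slope more than 3 SD above or below the plate's solvent-only control mean, mostly below; inconclusive = the two repeat wells disagreed; inactive = no significant shift from solvent-only controls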;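 note: raw slope with 0.1% DMSO as baseline and bumetanide as block control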
HEK counter1 = acts in parental HEK cells, KCC2 counter-screen | HEK293 parental cells, thallium flux FluoZin2, ouabain; baseline-ratio fluorescence slope, 10–20 s after thallium | thallium flux rate (normalised fluorescence) at 10 µM | 3,700 tested, 46% active | shares compounds with KCC2 mod;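 active = thallium flux rate significantly above the same plate's solvent-only control wells, beyond their mean plus 3 SD; inconclusive = the two replicate wells gave conflicting results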
KCC2 ouabain = confirmation of human KCC2 modulators with ouabain. shares compounds with KCC2 mod. HEK293-KCC2, thallium flux FluoZin2 fluorescence; bidirectional: low = inhibitor, high = activator. raw Tl+ flux slope (below DMSO = inhibition, above = activation) at 10 µM. 3,700 tested, 48% active;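 active = thallium flux slope beyond 3 SD from same-plate DMSO control mean in most replicates, usually higher, sometimes lower; inconclusive = repeat tests gave conflicting results; inactive = no significant difference from controls in most replicates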;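 note: slope of initial-normalized fluorescence between seconds 10 and 20 after thallium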
HEK counter2 = parental HEK flux effect, counter-screen 2. shares compounds with KCC2 mod. HEK293 parental, thallium flux FluoZin-2 fluorescence slope. thallium flux slope at 10 µM. 3,700 tested, 33% active;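 active = thallium flux slope above the same plate's solvent-control mean plus 3 SD in both duplicate wells; inconclusive = duplicate wells that disagreed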;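 note: run without ouabain in cells lacking the KCC2 cotransporter; slope of fluorescence scaled to its starting value between 10 and 20 s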
An asterisk follows results filed as active; ? = inconclusive; nt = not tested or not shown.

SMILES	MT stabilizer	ROMK mod	bCat nuc transl	DTT redox prof	KCC2 mod	KCC2 secondary	KCC2 bumet counter	KCC2 sec2	HEK counter1	KCC2 ouabain	HEK counter2
COC(=O)c1ccccc1NC(=O)c1ccc(COc2ccccc2)o1	2	nt	-5	0	-0.47	nt	nt	nt	nt	nt	nt
CC/C(=N\NC(=O)c1csc(C)c1C)c1cccs1	4	nt	nt	19	1.6	nt	nt	nt	nt	nt	nt
Cc1cc(C(=O)Nc2sc3c(c2C#N)CCC3)no1	22	1	nt	1	1.2	nt	nt	nt	nt	nt	nt
CCCCn1c(NC(=O)c2ccccc2)nc2ccccc21	4	-0.49	0	0	13*	0.0099	0.03*	0.032	?	0.03*	?
COc1ccc(CCNc2cc(-c3ccccc3)nc3ncnn23)cc1	2	nt	1	3	4.7*	0.0071	0.0043	0.027	0.0068	0.017	?
COc1cccc(Oc2nnnn2-c2ccccc2)c1	5	0.95	2	0	-0.14	nt	nt	nt	nt	nt	nt
FC(F)(F)c1ccc(/C=N/NC(=S)NC2CCCCC2)cc1	3	-0.054	-2	1	0.2	nt	nt	nt	nt	nt	nt
CCCc1sc(N/N=C/c2ccccn2)nc1-c1ccc(F)cc1	2	nt	-2	2	nt	nt	nt	nt	nt	nt	nt
Cc1ccc(NC(=O)NCc2ccccn2)cc1	3	-0.88	-1	-1	-0.0015	nt	nt	nt	nt	nt	nt
O=C(OC(C(=O)NC1CCCC1)c1cccnc1)C1=Cc2ccccc2OC1 (stereo not drawn)	3	nt	0	-5	-3.2*	0.0084	?	0.033	0.0077	0.018	0.011
O=C(NCCCn1cccn1)c1cc(COc2ccc(F)cc2Cl)on1	3	0.29	-1	-1	-2.6	nt	nt	nt	nt	nt	nt
c1cnc2c(SCc3ccc(-c4nnco4)cc3)cccc2c1	6	-0.61	0	1	-5.7*	0.011	0.015*	0.035	0.0041	0.021*	0.012
COc1ccc(OCc2n[nH]c(=S)o2)cc1	1	0.47	1	0	-3.1	nt	nt	nt	nt	nt	nt
[O-][N+]1=C(c2cccs2)CN(O)C1	2	nt	-2	3	-0.69	nt	nt	nt	nt	nt	nt
CC(=O)OC1CC(c2cc(C(C)(C)C)c(O)c(C(C)(C)C)c2)=NO1 (stereo not drawn)	nt	nt	0	nt	-0.3	nt	nt	nt	nt	nt	nt
O=C(Nc1nnc(C2CC2)s1)C1CC(=O)N(c2ccc3c(c2)OCCO3)C1 (stereo not drawn)	3	0.43	-1	0	-0.58	nt	nt	nt	nt	nt	nt
COCCCN=C1NN=C(c2cc(C)n(-c3ccccc3)c2C)CS1	3	-0.024	0	0	1.3	nt	nt	nt	nt	nt	nt
C=C(C)CNC(=S)NN=C1c2ccccc2-c2ccccc21	4	1.8	-2	0	28*	0.0068	0.075*	0.046*	0.026*	0.055*	0.027*
Cc1ccc(C(=O)NC(=S)N2CCN(C(=O)OC(C)(C)C)CC2)cc1Br	4	nt	-1	0	19*	?	0.088*	0.074*	0.062*	0.087*	0.057*
Cc1ccc2c(C)c(C(=O)NCc3ccc(S(N)(=O)=O)cc3)oc2c1	1	0.45	-1	-1	0.35	nt	nt	nt	nt	nt	nt
Cc1cccc(C(=O)N/N=C/c2ccc3c(c2)OCO3)n1	4	nt	nt	9	0.68	nt	nt	nt	nt	nt	nt
COC(=O)C(C)Sc1snnc1-c1ccccc1 (stereo not drawn)	1	0.43	3	0	nt	0.016	0.004	0.029	?	0.015	0.0095
Cc1cccc(OCc2n[nH]c(=S)n2Cc2ccccc2)c1	5	-1.2	0	-2	8.9*	0.013*	0.062*	0.033	0.018*	0.026	0.012*
COc1ccc(C2CC(=O)c3c(C)nc(N4CCN(Cc5ccccc5)CC4)nc3C2)cc1OC (stereo not drawn)	3	0.77	0	1	nt	nt	nt	nt	nt	nt	nt
Cc1csc(NC(=O)CSc2ccc(-c3ccccc3)nn2)n1	4	-0.6	-4	-1	-5.6*	0.014	0.0051	0.019*	0.0068	0.013	0.0097
SMILES	MT stabilizer	ROMK mod	bCat nuc transl	DTT redox prof	KCC2 mod	KCC2 secondary	KCC2 bumet counter	KCC2 sec2	HEK counter1	KCC2 ouabain	HEK counter2
Cc1c(Cl)cccc1NC(=S)NNc1ncc(C(F)(F)F)cc1Cl	2	-1.7	nt	0	5.5*	0.0061	0.049*	?	0.018*	0.038*	0.021*
CCN=c1scc(-c2ccc(F)cc2)n1/N=C/c1ccccn1	5	0.46	3	0	-5.7*	0.0052	0.0044	0.023*	?	0.014*	0.011
CN(CCc1ccccn1)C(=O)c1nn2c(C(F)(F)F)cc(-c3ccco3)nc2c1Cl	6	0.35	-4	2	-5.2*	0.0074	0.0051	0.031	0.0074	0.014*	0.0098
Cc1cccc(NC(=O)c2nc[nH]c2C(=O)N[C@@H](Cc2ccccc2)C(=O)OCc2ccccc2)c1	nt	nt	0	nt	nt	nt	nt	nt	nt	nt	nt
Cc1cc(=O)n(C2CCS(=O)(=O)C2)[nH]1 (stereo not drawn)	1	0.71	1	0	1.5	nt	nt	nt	nt	nt	nt
O=C(Nc1cccnc1)c1ccc(COc2ccccc2Br)o1	26*	nt	nt	0	-5*	0.0061	0.0047	0.022*	0.0072	?	0.011
c1ccc(CSc2ncn[nH]2)nc1	4	0.19	0	-1	-0.2	nt	nt	nt	nt	nt	nt
O=C(O)c1cccc2c(-c3ccccc3)c(-c3ccccc3)[nH]c12	nt	1.4	-2	nt	8.6*	0.0098	0.023*	0.036	?	?	0.012
COC(c1ccccc1)c1nnc(CCC(=O)N(C)Cc2cccc(-n3cccn3)c2)o1 (stereo not drawn)	2	nt	1	-2	-1.8	nt	nt	nt	nt	nt	nt
Cc1cc(=O)n(Cc2ccc(OC(C)C)cc2)c(=S)[nH]1	1	0.56	0	-1	nt	?	0.015*	0.032	0.016*	?	0.012
CCN(CC)S(=O)(=O)c1ccc(NN=C2CCN(C)CC2)c([N+](=O)[O-])c1	4	-0.74	0	-3	-0.38	nt	nt	nt	nt	nt	nt
Cn1c(N)c(C(=O)Nc2ccc(-c3ccccc3)cc2)sc1=S	nt	-0.55	-2	nt	0.00082	nt	nt	nt	nt	nt	nt
CCc1ccccc1NC(=S)N=Nc1c(O)n(C)c2ccc(S(=O)(=O)N3CCOCC3)cc12	5	-0.47	-2	0	11*	0.014*	0.086*	0.029	0.031*	0.058*	0.012*

Screening results (PubChem)
